Experiment [1] relates to Plasmodium falciparum. Put plainly: Antiplasmodial activity against ring stage Plasmodium falciparum 3D7 assessed as defective parasite division at 10 times IC50 concentration incubated for 24 hrs by transmission electron microscopy. It is filed as functional, organism-based. The essentials: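 Harvested with Plasmagel and fixed in 4% PFA/0.1% glutaraldehyde. Gelatin-embedded; 60nm ultrathin sections. Anti-H3 (1/100) labelled with 10nm protein A-gold. Stained with methylcellulose/0.4% uranyl acetate and imaged by TEM at 120 kV.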

In experiment [2] the test system is Plasmodium falciparum. Put plainly: Antiplasmodial activity against Plasmodium falciparum stage IIb-III gametocytes assessed as abnormal morphology by measuring rounded/swollen at highest concentration measured after 72 hrs using Geimsa staining based assay. The format is functional. The essentials: (§1)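 Day-4 stage IIb-III gametocytes (asexuals removed by N-acetyl glucosamine), about 1% gametocytemia at 2% hematocrit, treated 72h at 10, 5, 1 or 0.5 µM against 0.1% DMSO. Then washed and recultured with daily medium changes. Morphology and parasitemia scored daily on Giemsa-stained thin smears.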

A short description of experiment [3]: Inhibition of Plasmodium falciparum NF54 HDAC using extract measured after 60 mins by fluorescence assay.
In experiment [4] the target is T1, Protein deacetylase HDAC6 (Homo sapiens, UniProt Q9UBN7).
T1 sequence (Q9UBN7 whole entry): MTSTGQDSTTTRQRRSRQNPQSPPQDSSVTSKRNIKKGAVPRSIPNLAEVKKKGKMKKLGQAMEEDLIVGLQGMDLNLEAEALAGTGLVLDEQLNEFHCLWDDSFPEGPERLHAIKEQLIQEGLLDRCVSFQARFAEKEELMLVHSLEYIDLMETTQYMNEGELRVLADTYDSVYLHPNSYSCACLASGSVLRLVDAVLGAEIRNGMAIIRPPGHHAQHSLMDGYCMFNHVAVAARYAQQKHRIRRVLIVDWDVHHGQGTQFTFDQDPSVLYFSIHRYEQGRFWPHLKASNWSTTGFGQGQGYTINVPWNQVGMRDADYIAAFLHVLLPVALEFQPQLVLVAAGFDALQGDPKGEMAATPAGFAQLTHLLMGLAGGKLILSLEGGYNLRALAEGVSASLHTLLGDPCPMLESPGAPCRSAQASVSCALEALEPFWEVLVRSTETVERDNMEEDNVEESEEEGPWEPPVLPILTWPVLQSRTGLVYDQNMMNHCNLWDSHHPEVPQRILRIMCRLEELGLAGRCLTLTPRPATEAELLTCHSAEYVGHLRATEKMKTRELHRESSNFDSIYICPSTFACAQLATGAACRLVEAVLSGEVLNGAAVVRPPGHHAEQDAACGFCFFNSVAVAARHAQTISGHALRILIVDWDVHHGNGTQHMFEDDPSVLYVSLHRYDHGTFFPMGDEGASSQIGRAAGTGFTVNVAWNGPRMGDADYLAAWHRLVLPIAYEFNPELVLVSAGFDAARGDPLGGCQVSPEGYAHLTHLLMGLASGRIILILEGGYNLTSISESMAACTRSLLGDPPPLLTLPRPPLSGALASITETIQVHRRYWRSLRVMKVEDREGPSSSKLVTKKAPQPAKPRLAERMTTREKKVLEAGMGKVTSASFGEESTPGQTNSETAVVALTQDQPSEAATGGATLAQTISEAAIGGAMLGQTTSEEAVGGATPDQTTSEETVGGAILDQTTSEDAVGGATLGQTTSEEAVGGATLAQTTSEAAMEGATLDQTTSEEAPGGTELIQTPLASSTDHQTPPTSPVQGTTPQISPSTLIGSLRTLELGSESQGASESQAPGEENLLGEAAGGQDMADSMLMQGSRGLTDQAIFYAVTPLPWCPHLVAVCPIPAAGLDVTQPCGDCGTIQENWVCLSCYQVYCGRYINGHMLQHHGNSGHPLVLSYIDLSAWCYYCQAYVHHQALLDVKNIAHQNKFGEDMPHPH
Put plainly: Inhibition of human recombinant HDAC6 using Tosyl-Gly-ProLys(Ac)-AMC as substrate measured after 60 mins by fluorescence assay.

The subject of experiment [5] is Plasmodium falciparum. The experiment can be described thus: Antiplasmodial activity against Plasmodium falciparum stage IIb-III gametocytes assessed as abnormal morphology by measuring fragile like extensions at highest concentration measured after 72 hrs using Geimsa staining based assay. It is filed as functional. A digest of the protocol:
as §1

Experiment [6] concerns Plasmodium falciparum. Put plainly: Antiplasmodial activity against synchronized ring stage Plasmodium falciparum 3D7 assessed as parasite reduction over one cycle upto 48 hrs at 10 times IC50 concentration. It is filed as functional. The note with it: time hrs <=48. A digest of the protocol:
(§2)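 3D7 culture of mostly rings exposed to drug for 6, 24, 48, 72 or 96h. Then washed, serially diluted 1/3 in fresh RBC and grown 3 weeks. Growth read by SYBR-green I. Number of wells with growth used to back-calculate viable parasites at each time point and derive growth parameters. One experiment, run in duplicate.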

In experiment [7] the test system is Plasmodium falciparum. The experiment can be described thus: Antiplasmodial activity against Cambodian multidrug-resistant Plasmodium falciparum isolate incubated for 96 hrs measured by SYBR Green 1 assay. The format is functional, organism-based. The essentials: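 Cambodian isolates chosen by multidrug-resistance pattern, 10 per resistance type. Ring-synchronized cultures at 2% hematocrit and 1% starting parasitemia; 11-point 2-step dilutions from 500nM; 96h incubation, then SYBR-green I read-out. Mefloquine and monodesethylamodiaquine served as positive controls. Triplicate wells, one biological replicate per isolate.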

The subject of experiment [8] is Plasmodium falciparum. The experiment can be described thus: Antiplasmodial activity against Plasmodium falciparum 3D7 assessed as DNA damage in trophozoite stage measured upto 72 hrs using Geimsa stain based parasite reduction rate assay. The format is functional, organism-based. Particulars: time hrs <=72.
Experiment [9] concerns Plasmodium falciparum. Put plainly: Antiplasmodial activity against synchronized ring stage Plasmodium falciparum 3D7 assessed as parasite reduction rate in lag phase by measuring time required to achieve maximum speed of action at 10 times IC50 concentration. It is filed as functional. The essentials: as §2
A further experiment addresses Histone deacetylase 3 (Homo sapiens, UniProt O15379). The experiment can be described thus: Inhibition of human recombinant HDAC3 using Tosyl-Gly-ProLys(Ac)-AMC as substrate measured after 60 mins by fluorescence assay.
Another experiment addresses Histone deacetylase 2 (Homo sapiens, UniProt Q92769). Put plainly: Inhibition of human recombinant HDAC2 using Tosyl-Gly-ProLys(Ac)-AMC as substrate measured after 60 mins by fluorescence assay.
The test system of experiment [10] is Plasmodium falciparum. Put plainly: Antiplasmodial activity against Plasmodium falciparum 3D7 assessed as time to kill initial parasite load at 10 times IC50 concentration. The format is functional. The essentials: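 Parasite reduction rate assay on 3D7 cultures containing mostly rings, with DHA and pyrimethamine as references. Exposure windows of 6, 24, 48, 72 and 96h; cells then washed, serially diluted 1/3 in fresh RBC and grown 3 weeks before SYBR-green I read-out. Number of wells with growth gives viable parasites per time point, per Sanz et al. One experiment in duplicate.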

Experiment [11] relates to Plasmodium falciparum. Put plainly: Inhibition of trophozoite-stage Plasmodium falciparum HDAC in using nuclear extract assessed as H4K16 hyperacetylation at 10 times IC50 concentration incubated for 4 hrs by Western blot analysis. Particulars: in the assay text read “total extract” for “nuclear extract”. The essentials: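 Parasites exposed 4h at 10× IC50, with CQ and 0.1% DMSO as controls. Saponin-lysed (0.15%) and extracted in Laemmli/DTT buffer; 5.10⁶ parasites loaded per lane. Blots probed with anti-H4K16Ac (1/500) and anti-H3 (1/1000). H4K16Ac band intensity normalized to H3. Three independent experiments.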
For orientation: A western blot detects proteins with antibodies after separation by electrophoresis.

What is called IC50 is the concentration that inhibits the measured activity by half.

Structures are written as SMILES. Active and inactive are the calls of the source. The calls are words filed in the database; no cut-off is given here. Bounds are passed on as bounds.

Histone deacetylase 2, sequence (Q92769 whole entry): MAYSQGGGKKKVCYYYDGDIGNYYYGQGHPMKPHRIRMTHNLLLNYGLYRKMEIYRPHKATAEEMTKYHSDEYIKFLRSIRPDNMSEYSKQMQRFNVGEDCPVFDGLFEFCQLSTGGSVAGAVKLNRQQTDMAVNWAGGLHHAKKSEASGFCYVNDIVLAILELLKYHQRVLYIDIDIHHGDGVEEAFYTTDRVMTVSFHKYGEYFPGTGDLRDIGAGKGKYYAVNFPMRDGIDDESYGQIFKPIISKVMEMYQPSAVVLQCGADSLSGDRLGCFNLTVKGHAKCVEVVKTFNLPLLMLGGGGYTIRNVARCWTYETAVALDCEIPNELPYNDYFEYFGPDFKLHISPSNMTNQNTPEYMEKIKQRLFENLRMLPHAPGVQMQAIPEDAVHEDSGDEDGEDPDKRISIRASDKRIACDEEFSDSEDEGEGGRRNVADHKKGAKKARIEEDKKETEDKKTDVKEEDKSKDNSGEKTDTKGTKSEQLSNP
Histone deacetylase 3, sequence (O15379 whole entry): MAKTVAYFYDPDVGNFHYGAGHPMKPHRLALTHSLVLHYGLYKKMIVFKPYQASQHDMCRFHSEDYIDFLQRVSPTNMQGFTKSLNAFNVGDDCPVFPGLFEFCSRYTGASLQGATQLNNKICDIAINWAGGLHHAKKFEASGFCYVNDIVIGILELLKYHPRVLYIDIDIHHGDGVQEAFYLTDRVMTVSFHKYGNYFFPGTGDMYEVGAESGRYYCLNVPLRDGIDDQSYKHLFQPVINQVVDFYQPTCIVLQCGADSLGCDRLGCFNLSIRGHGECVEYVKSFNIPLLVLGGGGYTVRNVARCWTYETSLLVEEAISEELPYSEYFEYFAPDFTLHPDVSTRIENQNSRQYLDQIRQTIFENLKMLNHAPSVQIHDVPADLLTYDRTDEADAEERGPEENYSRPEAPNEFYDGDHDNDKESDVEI

As to `CCN(CC)CCNC(=O)c1ccc(NC(=O)CCCCCCC(=O)NO)cc1`, the result with Plasmodium falciparum [1] and in the experiment on Plasmodium falciparum [8] was Active. The Activity result in the experiment on Plasmodium falciparum [2] and in the experiment on Plasmodium falciparum [5] was “<=90%” each time. The IC50 in experiment [3] came to 380 nM; in experiment [4] it was 14 nM; in the experiment on Plasmodium falciparum [7] it was 76 nM; on Histone deacetylase 3, 70 nM; at Histone deacetylase 2, 80 nM. In addition, in the experiment with Plasmodium falciparum [6], the “log(activity)” value was 3.8. In the experiment on Plasmodium falciparum [9], the Time came to 0 h. In the experiment on Plasmodium falciparum [10], the LT99.9 was 40.3 h. Also, the fold change (FC) with Plasmodium falciparum [11] was 6.

With `O=C(CCCCCCC(=O)Nc1ccc(C(=O)NC2CCNCC2)cc1)NO`, the outcome in the experiment on Plasmodium falciparum [1] and in the experiment with Plasmodium falciparum [8] was Active. Also, the Activity result with Plasmodium falciparum [2] and with Plasmodium falciparum [5] was “<=90%” each time. Further, the IC50 in [3] turned out to be 480 nM; in experiment [4], 19 nM; in the experiment on Plasmodium falciparum [7], 70 nM; at Histone deacetylase 3 it was 110 nM; on Histone deacetylase 2, 270 nM. Also, in the experiment with Plasmodium falciparum [6], the “log(activity)” value stood at 4.22. The Time in the experiment with Plasmodium falciparum [9] came to 6 h. Also, the LT99.9 in the experiment with Plasmodium falciparum [10] is 34.3 h. The fold change (FC) with Plasmodium falciparum [11] amounted to 6.

Source of the values: ChEMBL document CHEMBL5034012, “Procainamide-SAHA Fused Inhibitors of hHDAC6 Tackle Multidrug-Resistant Malaria Parasites” (J Med Chem, 2021).
